ChEMBL document CHEMBL1152922, “7-O-methylkaempferol and -quercetin glycosides from the whole plant of Nervilia fordii” (J Nat Prod, 2009)
The source made the active and inactive calls. The rule behind the calls is not given here.

Assays:
Human alphaherpesvirus 1 [1] = assay: Antiviral activity against HSV1 infected in african green monkey Vero cells assessed as total inhibitory concentration after 3 days by plaque reduction assay; type: functional
In short: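 Vero cells seeded in 24-well plates and grown 24 h, then infected with 30 PFU HSV-1 in the presence of a range of sample concentrations. Samples were diluted in DMEM with 2% FBS at pH 7.2, and medium alone served as control. Wells were overlaid with 1% methylcellulose medium and incubated 3 days, then formalin-fixed and crystal violet-stained. Plaques were counted, and the 100%-inhibitory concentration was read from plots.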

[2] = Cytotoxicity against african green monkey Vero cells after 3 days by MTT assay; type: cell-based; settings: chlorocebus sabaeus, read-out: MNCC
Human alphaherpesvirus 1 [3] = assay: Antiviral activity against HSV1 infected in african green monkey Vero cells assessed as inhibition of virus-induced cytopathic effect after 3 days; settings: Human alphaherpesvirus 1, Vero, 72 h

SMILES	Activity (Human alphaherpesvirus 1 [1])	MNTC at 72 h [2]	IC50 (Human alphaherpesvirus 1 [3])
COc1cc(O)c2c(=O)c(O)c(-c3ccc(O)c(OC)c3)oc2c1 [RHAMNAZIN]	inactive	40 µM	–
COc1cc(O)c2c(=O)c(O[C@@H]3O[C@H](CO)[C@@H](O[C@@H]4O[C@H](CO)[C@@H](O)[C@H](O)[C@H]4O)[C@H](O)[C@H]3O)c(-c3ccc(O)cc3)oc2c1 [NERVILIFORDIN B]	inactive	160 µM	–
Nc1nc2c(ncn2COCCO)c(=O)[nH]1 [ACYCLOVIR]	–	1110 µM	4.3 µM
COc1cc(O)c2c(=O)c(O)c(-c3ccc(O)cc3)oc2c1 [RHAMNOCITRIN]	inactive	80 µM	–
O=c1ccc2cc(O)c(O)cc2o1 [ESCULETIN]	0.14 mM	140 µM	–
COc1cc(O)c2c(=O)c(O)c(-c3ccc(O)c(O)c3)oc2c1 [RHAMNETIN]	inactive	80 µM	–
COc1cc(O)c2c(=O)c(O[C@@H]3O[C@H](CO)[C@@H](O[C@@H]4OC[C@@H](O)[C@H](O)[C@H]4O)[C@H](O)[C@H]3O)c(-c3ccc(O)cc3)oc2c1 [NERVILIFORDIN A]	inactive	170 µM	–
COc1cc(O)c2c(=O)c(O[C@@H]3O[C@H](CO)[C@@H](O[C@@H]4O[C@H](CO)[C@@H](O)[C@H](O)[C@H]4O)[C@H](O)[C@H]3O)c(-c3ccc(O)c(O)c3)oc2c1 [NERVILIFORDIN C]	inactive	160 µM	–
COc1cc(O)c2c(=O)c(O[C@@H]3O[C@H](CO)[C@@H](O)[C@H](O)[C@H]3O)c(-c3ccc(O[C@@H]4O[C@H](CO)[C@@H](O)[C@H](O)[C@H]4O)cc3)oc2c1 [COMPLANATUSIDE]	inactive	320 µM	–
O=c1cc(-c2ccc(O)cc2)oc2c([C@@H]3O[C@H](CO)[C@@H](O)[C@H](O)[C@H]3O)c(O)c([C@@H]3O[C@H](CO)[C@@H](O)[C@H](O)[C@H]3O)c(O)c12	inactive	170 µM	–
COc1cc(O)c2c(=O)c(O[C@@H]3O[C@H](CO)[C@@H](O)[C@H](O)[C@H]3O)c(-c3ccc(O)c(OC)c3)oc2c1	inactive	200 µM	–
